From ChEMBL document CHEMBL4145598, “Discovery and Development of 8-Substituted Cycloberberine Derivatives as Novel Antibacterial Agents against MRSA” (ACS Med Chem Lett, 2018)

Tests used:
Assay type in all cases: functional
Staphylococcus aureus [1] = assay: Antimicrobial activity against methicillin-resistant Staphylococcus aureus isolate 12-16 after 18 hrs by agar dilution assay; conditions: isolate 12-16, 18 h
Summary of the method: (§1)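 Drug-resistant S. aureus (MRSA/VISA) panel. It includes ATCC reference strains and clinical isolates from patients in Chinese hospitals. MIC was determined by standard methods and reported in μg/mL, with levofloxacin as the reference drug.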

Staphylococcus aureus [2] = assay: Antimicrobial activity against methicillin-resistant Staphylococcus aureus ATCC-BAA-1708 after 18 hrs by agar dilution assay; conditions: ATCC-BAA-1708, 18 h; summary of the method: as §1
[3] = test system: Staphylococcus saprophyticus; assay: Antimicrobial activity against Staphylococcus saprophyticus ATCC 15305 after 18 hrs by agar dilution assay; conditions: ATCC 15305, 18 h
Staphylococcus aureus [4] = assay: Antimicrobial activity against methicillin-sensitive Staphylococcus aureus isolate 13-19 after 18 hrs by agar dilution assay; conditions: isolate 13-19, 18 h
Staphylococcus aureus [5] = assay: Antimicrobial activity against methicillin-resistant Staphylococcus aureus isolate 12-13 after 18 hrs by agar dilution assay; conditions: isolate 12-13, 18 h; summary of the method: as §1
Staphylococcus aureus [6] = assay: Antimicrobial activity against methicillin-resistant Staphylococcus aureus isolate 12-8 after 18 hrs by agar dilution assay; conditions: isolate 12-8, 18 h; summary of the method: as §1
Staphylococcus aureus [7] = assay: Antimicrobial activity against methicillin-resistant Staphylococcus aureus isolate 13-18 after 18 hrs by agar dilution assay; conditions: isolate 13-18, 18 h; summary of the method: as §1
[8] = test system: Staphylococcus epidermidis; assay: Antimicrobial activity against methicillin-sensitive Staphylococcus epidermidis ATCC 12228 after 18 hrs by agar dilution assay; conditions: ATCC 12228, 18 h
Staphylococcus aureus [9] = assay: Antimicrobial activity against methicillin-resistant Staphylococcus aureus isolate 12-3 after 18 hrs by agar dilution assay; conditions: isolate 12-3, 18 h; summary of the method: as §1
Staphylococcus aureus [10] = assay: Antimicrobial activity against methicillin-sensitive Staphylococcus aureus isolate 13-21 after 18 hrs by agar dilution assay; conditions: isolate 13-21, 18 h
Staphylococcus aureus [11] = assay: Antimicrobial activity against vancomycin-intermediate Staphylococcus aureus ATCC 700699 after 18 hrs by agar dilution assay; conditions: ATCC 700699, 18 h
Summary of the method: (§2)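 MICs in μg/mL against drug-resistant S. aureus (MRSA/VISA) by standard methods, with levofloxacin as the reference drug. ATCC strains were used.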

[12] = test system: Staphylococcus epidermidis; assay: Antimicrobial activity against methicillin-sensitive Staphylococcus epidermidis isolate 13-1 after 18 hrs by agar dilution assay; conditions: isolate 13-1, 18 h
Staphylococcus aureus [13] = assay: Antimicrobial activity against methicillin-sensitive Staphylococcus aureus isolate 13-20 after 18 hrs by agar dilution assay; conditions: isolate 13-20, 18 h
Staphylococcus hominis = assay: Antimicrobial activity against Staphylococcus hominis ATCC 35982 after 18 hrs by agar dilution assay; conditions: ATCC 35982, 18 h
Staphylococcus aureus [14] = assay: Antimicrobial activity against methicillin-sensitive Staphylococcus aureus isolate 13-17 after 18 hrs by agar dilution assay; conditions: isolate 13-17, 18 h
Staphylococcus aureus [15] = assay: Antimicrobial activity against methicillin-resistant Staphylococcus aureus ATCC 33591 after 18 hrs by agar dilution assay; conditions: ATCC 33591, 18 h; summary of the method: as §1
Staphylococcus aureus [16] = assay: Antimicrobial activity against methicillin-resistant Staphylococcus aureus isolate 13-23 after 18 hrs by agar dilution assay; conditions: isolate 13-23, 18 h; summary of the method: as §1
Staphylococcus aureus [17] = assay: Antimicrobial activity against vancomycin-intermediate Staphylococcus aureus ATCC 700698 after 18 hrs by agar dilution assay; conditions: ATCC 700698, 18 h; summary of the method: as §2
Staphylococcus aureus [18] = assay: Antimicrobial activity against methicillin-sensitive Staphylococcus aureus isolate 15 after 18 hrs by agar dilution assay; conditions: isolate 15, 18 h
Staphylococcus aureus [19] = assay: Antimicrobial activity against methicillin-sensitive Staphylococcus aureus ATCC 29213 after 18 hrs by agar dilution assay; conditions: ATCC 29213, 18 h

SMILES | MIC (Staphylococcus aureus [1]) [µg/mL] | MIC (Staphylococcus aureus [2]) [µg/mL] | MIC [3] [µg/mL] | MIC (Staphylococcus aureus [4]) [µg/mL] | MIC (Staphylococcus aureus [5]) [µg/mL] | MIC (Staphylococcus aureus [6]) [µg/mL] | MIC (Staphylococcus aureus [7]) [µg/mL] | MIC [8] [µg/mL] | MIC (Staphylococcus aureus [9]) [µg/mL] | MIC (Staphylococcus aureus [10]) [µg/mL] | MIC (Staphylococcus aureus [11]) [µg/mL] | MIC [12] [µg/mL] | MIC (Staphylococcus aureus [13]) [µg/mL] | MIC (Staphylococcus hominis) [µg/mL] | MIC (Staphylococcus aureus [14]) [µg/mL] | MIC (Staphylococcus aureus [15]) [µg/mL] | MIC (Staphylococcus aureus [16]) [µg/mL] | MIC (Staphylococcus aureus [17]) [µg/mL] | MIC (Staphylococcus aureus [18]) [µg/mL] | MIC (Staphylococcus aureus [19]) [µg/mL]
COc1ccc2c(c[n+]3c4c2ccc2c5c(cc(c24)CC3)OCO5)c1NCc1ccccc1.[Cl-] | 64 | 64 | 8 | 64 | 64 | 64 | 64 | 8 | 64 | 64 | > 64 | 64 | 64 | 8 | 64 | 64 | 64 | 32 | 64 | 64
COc1ccc2c(c[n+]3c4c2ccc2c5c(cc(c24)CC3)OCO5)c1NCc1ccco1.[Cl-] | 64 | > 64 | 32 | 16 | 32 | 64 | 64 | 32 | 32 | 32 | > 64 | 64 | 32 | 32 | 32 | 64 | 64 | > 64 | 32 | 32
COc1ccc2c(c[n+]3c4c2ccc2c5c(cc(c24)CC3)OCO5)c1N.[Cl-] | 4 | 4 | 8 | 8 | 4 | 4 | 8 | 8 | 8 | 8 | 4 | 8 | 4 | 8 | 4 | 4 | 8 | 64 | 4 | 4
COc1ccc2c(c[n+]3c4c2ccc2c5c(cc(c24)CC3)OCO5)c1NC(=O)c1cc(C)n(C)n1.[Cl-] | 16 | 16 | > 64 | 8 | 16 | 32 | 32 | 32 | 32 | 16 | 4 | > 64 | 8 | > 64 | 16 | 64 | 8 | > 64 | 16 | 16
COc1ccc2c(c[n+]3c4c2ccc2c5c(cc(c24)CC3)OCO5)c1OCC(=O)c1ccc(C)cc1.[Br-] | 4 | 8 | 4 | 4 | 4 | 8 | 4 | 2 | 4 | 4 | > 64 | 8 | 8 | 4 | 4 | 4 | 4 | > 64 | 8 | 4
COc1ccc2c(c[n+]3c4c2ccc2c5c(cc(c24)CC3)OCO5)c1NC(=O)c1ccccn1.[Cl-] | > 64 | > 64 | > 64 | > 64 | > 64 | > 64 | > 64 | > 64 | > 64 | > 64 | > 64 | > 64 | > 64 | > 64 | > 64 | > 64 | > 64 | > 64 | > 64 | > 64
COc1ccc2c(c[n+]3c4c2ccc2c5c(cc(c24)CC3)OCO5)c1OCC(=O)c1cccc(OC(F)(F)F)c1.[Br-] | 16 | 64 | 16 | 16 | 32 | 8 | 16 | 16 | 16 | 16 | > 64 | 32 | 16 | 32 | 16 | 16 | 16 | > 64 | 16 | 32
COc1ccc2c(c[n+]3c4c2ccc2c5c(cc(c24)CC3)OCO5)c1OCC(=O)C(C)(C)C.[Br-] | 32 | 32 | 32 | 32 | 32 | 64 | 32 | 32 | 32 | 32 | > 64 | 32 | 32 | 16 | 32 | 32 | 32 | > 64 | 64 | 32
C[C@H]1COc2c(N3CCN(C)CC3)c(F)cc3c(=O)c(C(=O)O)cn1c23.C[C@H]1COc2c(N3CCN(C)CC3)c(F)cc3c(=O)c(C(=O)O)cn1c23.O [LEVOFLOXACIN] | 32 | 16 | 0.5 | 0.5 | 32 | 32 | 32 | 0.06 | 32 | 0.25 | 2 | 0.125 | 0.125 | 0.125 | 0.125 | 0.125 | 32 | 32 | 0.125 | 0.06
